# pIC50: −log10 of the molar value. Activity calls are given as the source filed them. The rule behind the calls is not given here.
# Key:
# SGC-7901 [1] = assay: Induction of apoptosis in human SGC-7901 cells assessed as early apoptotic cells at 40 nM incubated for 48 hrs by annexin V-FITC and PI staining based flow cytometry analysis (reference value: 1.4 %); format: functional
# MGC-803 [2] = assay: Activation of Hippo signaling pathway in human […] cells assessed as downregulation of YAP at 20 to 60 nM incubated for 48 hrs by Western blot analysis; format: cell-based; conditions: filed as activator, dose 20-60 nM
# Method in brief: (§1)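 Western blot on gastric cancer cells exposed to compound or DMSO at 20, 40 and 60 nM for 48 h. Cells were lysed, then the denatured lysates were separated by SDS-PAGE and transferred to PVDF. Membranes were blocked and probed with primary and then secondary antibodies. Hippo pathway proteins were detected.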
# SGC-7901 [3] = assay: Inhibition of tubulin polymerization in human SGC-7901 cells assessed as increase in multiple nucleus formation at 20 to 60 nmol/L by DAPI staining based microscopic analysis; format: cell-based; conditions: dose 20-60 nmol/L
# Method in brief: (§2)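 Cells cultured in RPMI-1640 with 10% FBS at 37 °C, 5% CO2, treated 48 h with 20, 40 and 60 nM; stained for β-tubulin (green) and nuclei (blue) and examined by microscopy.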
# MGC-803 [4] = assay: Induction of apoptosis in human MGC-803 cells assessed as increase in PARP cleavage at 20 to 60 nM incubated for 48 hrs by Western blot analysis; format: functional, cell-based; conditions: dose 20-60 nM
# Method in brief: (§3)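 Western blot on MGC-803 and SGC-7901 cells given 20, 40 and 60 nM compound or DMSO for 48 h. Denatured lysates were run on SDS-PAGE and transferred to PVDF, then probed with primary and secondary antibodies to detect apoptosis-related proteins.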
# [5] = Antiproliferative activity against human SGC-7901 cells assessed as reduction in cell viability at 60 nmol/L incubated for 48 hrs by MTT assay relative to control; format: functional; conditions: SGC-7901, 48 h
# Method in brief: (§4)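 MTT viability in gastric cell lines grown in RPMI-1640 with 10% FBS at 37 °C, 5% CO2. Compound at 20, 40 and 60 nM for 48 h, starting 24 h after seeding 5,000 cells per well. MTT for 4 h, formazan dissolved in DMSO, absorbance at 490 nm. Inhibition expressed relative to control.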
# MGC-803 [6] = assay: Induction of apoptosis in human MGC-803 cells assessed as downregulation of Bcl-xl at 20 to 60 nM incubated for 48 hrs by Western blot analysis; format: functional, cell-based; conditions: dose 20-60 nM; method in brief: as §3
# PC-3 = assay: Antiproliferative activity against human PC-3 cells assessed as reduction in cell viability incubated for 48 hrs by MTT assay; format: functional, cell-based; conditions: PC-3, 48 h
# Method in brief: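 MTT assay. 5,000 cells per well in RPMI-1640 with 10% FBS and penicillin/streptomycin at 37 °C, 5% CO2. Compound added 24 h after seeding and left for 48 h. MTT was then added for 4 h at 37 °C, formazan dissolved in DMSO and absorbance read at 490 nm. IC50 calculated from three independent experiments.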
# SGC-7901 [7] = assay: Inhibition of tubulin polymerization in human SGC-7901 cells assessed as decrease in microtubule formation at 20 to 60 nmol/L by DAPI staining based microscopic analysis; format: cell-based; conditions: dose 20-60 nmol/L; method in brief: as §2
# SGC-7901 [8] = assay: Induction of apoptosis in human SGC-7901 cells assessed as increase in caspase-3 cleavage at 20 to 60 nM incubated for 48 hrs by Western blot analysis; format: functional, cell-based; conditions: dose 20-60 nM
# Method in brief: (§5)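 Cells grown in RPMI-1640 with 10% FBS, penicillin/streptomycin at 37 °C, 5% CO2. Exposure to 20, 40 or 60 nM for 48 h alongside DMSO control. Lysates denatured, resolved by SDS-PAGE, transferred to PVDF, blocked, then probed with primary and secondary antibodies.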
# MGC-803 [9] = assay: Inhibition of tubulin polymerization in human MGC-803 cells assessed as decrease in microtubule formation at 20 to 60 nmol/L by DAPI staining based microscopic analysis; format: cell-based; conditions: dose 20-60 nmol/L; method in brief: as §2
# MGC-803 [10] = assay: Antiproliferative activity against human MGC-803 cells assessed as reduction in cell viability at 60 nmol/L incubated for 48 hrs by MTT assay relative to control; format: functional; method in brief: as §4
# MGC-803 [11] = assay: Induction of apoptosis in human MGC-803 cells assessed as upregulation of FADD at 20 to 60 nM incubated for 48 hrs by Western blot analysis; format: functional, cell-based; conditions: dose 20-60 nM; method in brief: as §3
# SGC-7901 [12] = assay: Inhibition of colony formation in human SGC-7901 cells at 20 to 60 nM incubated for 7 days by crystal violet staining based assay; format: functional, cell-based; conditions: dose 20-60 nM, time 7.0 day
# Method in brief: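 Cells maintained in RPMI-1640 with 10% FBS at 37 °C, 5% CO2; incubated with 20, 40 and 60 nM for 7 days before colony counting.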
# SGC-7901 [13] = assay: Activation of Hippo signaling pathway in human SGC-7901 cells assessed as downregulation of TEAD at 20 to 60 nM incubated for 48 hrs by Western blot analysis; format: cell-based; conditions: filed as activator, dose 20-60 nM; method in brief: as §1
# SGC-7901 [14] = assay: Activation of Hippo signaling pathway in human SGC-7901 cells assessed as downregulation of YAP at 20 to 60 nM incubated for 48 hrs by Western blot analysis; format: cell-based; conditions: filed as activator, dose 20-60 nM; method in brief: as §1
# SGC-7901 [15] = assay: Induction of apoptosis in human SGC-7901 cells assessed as increase in caspase-9 cleavage at 20 to 60 nM incubated for 48 hrs by Western blot analysis; format: functional, cell-based; conditions: dose 20-60 nM; method in brief: as §5
# GES1 = assay: Cytotoxicity against human GES1 cells assessed as reduction in cell viability at 60 nmol/L incubated for 48 hrs by MTT assay; format: functional; conditions: GES1, read-out: INH; method in brief: as §4
# SGC-7901 [16] = assay: Cytotoxicity against human SGC-7901 cells harboring SiYAP assessed as increase in cell viability at 20 to 60 nM incubated for 48 hrs by MTT assay; format: cell-based; conditions: sgc-7901, 48 h, 0.06 µM, dose 20-60 nM
# SGC-7901 [17] = assay: Induction of apoptosis in human SGC-7901 cells assessed as late apoptotic cells at 40 nM incubated for 48 hrs by annexin V-FITC and PI staining based flow cytometry analysis (reference value: 2.4 %); format: functional
# MGC-803 [18] = assay: Induction of apoptosis in human MGC-803 cells assessed as early apoptotic cells at 60 nM incubated for 48 hrs by annexin V-FITC and PI staining based flow cytometry analysis (reference value: 2.9 %); format: functional
# MGC-803 [19] = assay: Inhibition of tubulin polymerization in human MGC-803 cells assessed as decrease in filamentous structure at 20 to 60 nmol/L by DAPI staining based microscopic analysis; format: cell-based; conditions: dose 20-60 nmol/L; method in brief: as §2
# SGC-7901 [20] = assay: Induction of apoptosis in human SGC-7901 cells assessed as early apoptotic cells at 20 nM incubated for 48 hrs by annexin V-FITC and PI staining based flow cytometry analysis (reference value: 1.4 %); format: functional
# MGC-803 [21] = assay: Induction of apoptosis in human MGC-803 cells assessed as late apoptotic cells at 60 nM incubated for 48 hrs by annexin V-FITC and PI staining based flow cytometry analysis (reference value: 4.1 %); format: functional
# MGC-803 [22] = assay: Induction of apoptosis in human MGC-803 cells assessed as early apoptotic cells at 20 nM incubated for 48 hrs by annexin V-FITC and PI staining based flow cytometry analysis (reference value: 2.9 %); format: functional
compound,measurement,setting,value
COc1ccc(CN(C(=O)CSc2nc3ccccc3s2)c2cc(OC)c(OC)c(OC)c2)cc1O,Activity,SGC-7901 [1],9.5%
same,Activity,MGC-803 [2],Active
same,Activity,SGC-7901 [3],Active
same,Activity,MGC-803 [4],Active
same,inhibition at 0.06 µM,[5],63%
same,Activity,MGC-803 [6],Active
same,pIC50,PC-3,5.68
same,Activity,SGC-7901 [7],Active
same,Activity,SGC-7901 [8],Active
same,Activity,MGC-803 [9],Active
same,inhibition at 0.06 µM,MGC-803 [10],72%
same,Activity,MGC-803 [11],Active
same,Activity,SGC-7901 [12],Active
same,Activity,SGC-7901 [13],Active
same,Activity,SGC-7901 [14],Active
same,Activity,SGC-7901 [15],Active
same,inhibition at 0.06 µM,GES1,< 20%
same,Activity,SGC-7901 [16],Non-Toxic
same,Activity,SGC-7901 [17],6.8%
same,Activity,MGC-803 [18],43%
same,Activity,MGC-803 [19],Active
same,Activity,SGC-7901 [20],4.2%
same,Activity,MGC-803 [21],30.4%
same,Activity,MGC-803 [22],4.4%

# Source: ChEMBL document CHEMBL4765386, “Discovery of tertiary amide derivatives incorporating benzothiazole moiety as anti-gastric cancer agents in vitro via inhibiting tubulin polymerization and activating the Hippo signaling pathway” (Eur J Med Chem, 2020)
